NPY Y2 blocker: NPY-Y2 receptor antagonists, primary screen, cell-based | Neuropeptide Y receptor type 2 (Homo sapiens), P49146 | inhibition, % at 2.7 µM | 140,000 compounds, 0.99% hits | NPY-Y2 expressing cells, antagonist mode; in the data active = inhibition above about 17%;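 note: 0% = vehicle with agonist challenge and 100% = reference antagonist with challenge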
NPY-Y1 PAM-ag: NPY-Y1 receptor potentiators or agonists, primary screen, cell-based; Neuropeptide Y receptor type 1 (Homo sapiens), P25929; NPY-Y1 expressing cells, potentiator/agonist activation; activation, % at 3.6 µM; 220,000 compounds, 0.37% hits; AID 1304, 2008; in the data active = activation above about 33%, passing the limit was not always enough;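 note: cells stimulated with NPY at EC10 then isoproterenol at EC100; 0% = low agonist plus stimulus and 100% = saturating agonist plus stimulus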
PGE2 EP2 inh: human EP2 receptor antagonists, primary screen, TR-FRET cAMP, C6 glioma cells | Prostaglandin E2 receptor EP2 subtype (Homo sapiens), P43116 | C6 glioma cells expressing human EP2; cells stimulated with saturating PGE2 | inhibition, % at 25 µM | 260,000 compounds, 0.52% hits;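 active = percent inhibition above 40 after rounding to a whole number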;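 note: rat C6 glioma host cells with rolipram phosphodiesterase inhibitor present; the protocol text gives 20 µM as final concentration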
Target sequence (P43116 whole entry, looked up): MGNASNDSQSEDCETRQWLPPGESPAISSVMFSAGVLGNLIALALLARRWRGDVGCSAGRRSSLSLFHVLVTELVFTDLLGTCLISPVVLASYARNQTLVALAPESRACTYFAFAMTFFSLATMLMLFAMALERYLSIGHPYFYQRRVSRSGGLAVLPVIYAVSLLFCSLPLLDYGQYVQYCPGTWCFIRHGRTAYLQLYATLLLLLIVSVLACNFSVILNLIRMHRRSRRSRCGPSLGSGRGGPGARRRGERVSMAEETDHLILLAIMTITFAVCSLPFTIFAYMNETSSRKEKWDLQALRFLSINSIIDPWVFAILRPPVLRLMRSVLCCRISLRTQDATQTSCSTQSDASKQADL
EP2 mod: EP2 receptor modulators, cAMP readout, primary screen, cell-based, HTRF cAMP, PGE2 stimulation; EP2-expressing cells, cAMP HTRF FRET, PGE2 co-stimulation; induction, % at 25 µM; 260,000 compounds, 0.83% hits; AID 940, 2007;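 active = compounds whose cAMP rise, as percent of the full-agonist control response, exceeds 60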;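 note: rat C6 glioma line stably carrying human EP2 under a CMV promoter; the protocol text gives 20 µM as final concentration; 100% = response of wells given 1 µM PGE2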
NPY-Y1 antag: NPY-Y1 receptor antagonists, primary screen, cell-based | HEK293-CNG Y1 cells, membrane potential fluorescence; NPY at EC95, then isoproterenol | inhibition, % at 3.6 µM | 200,000 compounds, 1% hits | AID 1040, 2008;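 active = inhibition above the campaign mean inhibition of all tested compounds plus 3 SD, cut at about 20% in these data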;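 note: 0% = DMSO wells given NPY plus isoproterenol and 100% = isoproterenol alone without NPY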
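Test system: HEK293 cells co-expressing NPY Y1 receptor and cyclic-nucleotide gated channel; Also added: NPY (25 nM), isoproterenol (1 µM), Ro 20-1724 (25 µM); Compound dosing: one concentration, 3.6 µM, in 0.4% DMSO; Timing: dye 3 h, compound 60 min room temperature, stimulation 45 min; Technique: Membrane-potential fluorescent dye readout.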
NPY2 pot ag: NPY-Y2 potentiators or agonists, primary screen, cell-based; cells expressing NPY-Y2, potentiator/agonist read-out; 220,000 compounds, 0.45% hits; activation, % at 3.6 µM; AID 1359, 2008; in the data active = activation above about 27%;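 note: cells stimulated with NPY near EC25 plus isoproterenol at EC100; 0% = vehicle plus submaximal agonist and 100% = vehicle plus saturating agonist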
* marks the source's active call; other numbers are inactive results. Sampled rows, rich in hits. Any-hit rate of the full collection: about 2.8%.

Results for CSc1nc(C)cc(Nc2ccc(O)c(CN3CCCCC3)c2)n1 ?
PGE2 EP2 inh: 45*; EP2 mod: -1

Results for CC1Cc2ccccc2N1C(=O)Cn1nc(-c2cccs2)cc(N)c1=O (centres undefined) ?
PGE2 EP2 inh: 8; EP2 mod: -12

How did Cc1sc2ncn(CC(=O)N(CC(=O)NC3CCCC3)Cc3ccco3)c(=O)c2c1C do in these assays?
PGE2 EP2 inh: 12; EP2 mod: -8

What do the screens show for `O=C(NC[C@H]1CCCN(C(=O)c2cnccn2)C1)c1ccco1`?
EP2 mod: 5

What do the screens show for `COc1ccc2[nH]c(=O)c(CN(Cc3cccs3)Cc3nnnn3C(C)(C)C)cc2c1`?
NPY Y2 blocker: 12; NPY-Y1 PAM-ag: -13; PGE2 EP2 inh: 8; EP2 mod: 55; NPY-Y1 antag: 6; NPY2 pot ag: -13

How did O=C1[C@H]2[C@@H]3c4ccccc4[C@H]([C@H]2C(=O)N1c1ccc(OCc2ccccc2)cc1)[n+]1ccccc13 do in these assays?
PGE2 EP2 inh: 42*; EP2 mod: 14

How did CCCC(c1nnnn1Cc1ccco1)N1CCN(c2cc(Cl)ccc2C)CC1 (centres undefined) do in these assays?
NPY Y2 blocker: 27*; NPY-Y1 PAM-ag: 4; PGE2 EP2 inh: 8; EP2 mod: 22; NPY-Y1 antag: 29*; NPY2 pot ag: -2

How did O=[N+]([O-])c1ccc(NC(=S)NCCc2ccc(Cl)cc2)cc1 do in these assays?
NPY Y2 blocker: -2; NPY-Y1 PAM-ag: 37; PGE2 EP2 inh: 74*; EP2 mod: -18; NPY-Y1 antag: -6; NPY2 pot ag: 19

How did O=C(Nc1ccc(NC(=O)c2cccc(Cl)c2)nc1)c1ccncc1 do in these assays?
PGE2 EP2 inh: 11; EP2 mod: -52

How did Cc1ccc(NC(=O)CSc2nc3ccccc3c(=O)n2CCCC(=O)NCCCN2CCOCC2)cc1C do in these assays?
NPY-Y1 PAM-ag: -11; PGE2 EP2 inh: 4; EP2 mod: 14; NPY-Y1 antag: 9; NPY2 pot ag: 2

How did O=C1NN(c2ccc(Cl)cc2)C(=O)/C1=C/c1cccs1 do in these assays?
PGE2 EP2 inh: 10; EP2 mod: -111

Results for COc1ccc([C@@H]2CN(C(=O)Cc3ccc(F)cc3)C[C@H]2C(=O)O)cc1 ?
EP2 mod: 6

Results for Clc1nc(CN2CCOCC2)nc2sc3c(c12)CCC3 ?
NPY-Y1 PAM-ag: -17; PGE2 EP2 inh: 8; EP2 mod: -1; NPY-Y1 antag: -4; NPY2 pot ag: -5

Results for O=C(NCCCN1CCN(c2ccccc2F)CC1)C1CCN(S(=O)(=O)N2CCOCC2)CC1 ?
NPY Y2 blocker: 2; NPY-Y1 PAM-ag: 5; PGE2 EP2 inh: 5; EP2 mod: 11; NPY-Y1 antag: -1; NPY2 pot ag: 4

Results for COC(=O)CSC1=NS(=O)(=O)c2ccccc21 ?
NPY Y2 blocker: 1; NPY-Y1 PAM-ag: 6; PGE2 EP2 inh: 114*; EP2 mod: -16; NPY-Y1 antag: -3; NPY2 pot ag: 10

Results for c1csc(-c2csc3nc(CN4CCOCC4)nc(NCc4ccc5c(c4)OCO5)c23)c1 ?
NPY Y2 blocker: 36*; NPY-Y1 PAM-ag: -59; PGE2 EP2 inh: 11; EP2 mod: -12; NPY-Y1 antag: 44*; NPY2 pot ag: -31

How did CCOC(=O)c1nnn(-c2nonc2N)c1COc1cc(C)c(Cl)c(C)c1 do in these assays?
NPY Y2 blocker: 17; NPY-Y1 PAM-ag: -35; PGE2 EP2 inh: 5; NPY-Y1 antag: 22*; NPY2 pot ag: -19

Results for Cn1c2ccccc2c(=O)c2c(=O)n(Cc3ccco3)c(-c3ccc(C(C)(C)C)cc3)nc21 ?
NPY-Y1 PAM-ag: -16; PGE2 EP2 inh: 10; EP2 mod: 65*; NPY2 pot ag: -8

What do the screens show for `CCCCn1c(=N)n(CC(O)COc2ccc(C)cc2)c2ccccc21` (centres undefined)?
NPY Y2 blocker: 47*; NPY-Y1 PAM-ag: -32; PGE2 EP2 inh: 4; EP2 mod: -7; NPY-Y1 antag: 61*; NPY2 pot ag: -16

What do the screens show for `CCOC(=O)c1c(-c2ccc(C)cc2)csc1NC(=O)CC`?
PGE2 EP2 inh: 6; EP2 mod: 78*

What do the screens show for `COCCN(C(=O)Cn1nnc2ccccc21)C(C(=O)NC1CCCC1)c1ccc(OC)cc1OC` (centres undefined)?
NPY Y2 blocker: 7; NPY-Y1 PAM-ag: -6; PGE2 EP2 inh: 15; EP2 mod: 18; NPY-Y1 antag: 12; NPY2 pot ag: -9

How did CC(C)Sc1nc(N2CCCC2)c2c(c1C#N)CC(C)(C)OC2 do in these assays?
NPY Y2 blocker: 6; NPY-Y1 PAM-ag: -3; PGE2 EP2 inh: 16; EP2 mod: 63*; NPY-Y1 antag: 12; NPY2 pot ag: 1

How did C=C(C)Cn1c(SCc2ccc(Cl)cc2)nc2c1c(=O)n(C)c(=O)n2C do in these assays?
PGE2 EP2 inh: 6; EP2 mod: 80*

What do the screens show for `Cc1ccc2[nH]c(=O)c(C(c3nnnn3C3CCCC3)N3CCCC3)cc2c1` (centres undefined)?
PGE2 EP2 inh: 7; EP2 mod: -5

What do the screens show for `Cc1ccc2oc(C(=O)NCc3ccc4c(c3)OCO4)c(C)c2c1`?
NPY Y2 blocker: 15; NPY-Y1 PAM-ag: -20; PGE2 EP2 inh: 7; EP2 mod: -22; NPY-Y1 antag: 3; NPY2 pot ag: -20

Results for COc1cc(NS(=O)(=O)c2ccc(NC(=S)NC(=O)c3sc4ccccc4c3Cl)cc2)nc(OC)n1 ?
NPY Y2 blocker: 1; NPY-Y1 PAM-ag: -11; PGE2 EP2 inh: 126*; EP2 mod: -3; NPY-Y1 antag: 3; NPY2 pot ag: -1

Results for O=C1C(=O)c2ccc(-c3ccccc3)cc2-c2ccccc21 ?
NPY Y2 blocker: -1; NPY-Y1 PAM-ag: -1; PGE2 EP2 inh: 29; EP2 mod: -59; NPY-Y1 antag: -1; NPY2 pot ag: 3

What do the screens show for `CC1CCN(S(=O)(=O)c2cccc(C(=O)N(Cc3ccccc3)c3ccccn3)c2)CC1`?
NPY-Y1 PAM-ag: -14; PGE2 EP2 inh: 0; EP2 mod: -4; NPY-Y1 antag: 22*; NPY2 pot ag: -17

Results for COc1ccc(C2(C)NC(=O)N(CC(=O)Nc3ccc(-c4nc5ccc(C)cc5s4)cc3)C2=O)cc1 (centres undefined) ?
NPY-Y1 PAM-ag: 39*; PGE2 EP2 inh: 7; EP2 mod: -1; NPY-Y1 antag: -12; NPY2 pot ag: 56*

Results for Cc1ccc(C(=O)NCCc2cccc(Cl)c2)cc1[N+](=O)[O-] ?
NPY Y2 blocker: 3; NPY-Y1 PAM-ag: -11; PGE2 EP2 inh: 5; EP2 mod: -5; NPY-Y1 antag: 4; NPY2 pot ag: 3

Source: PubChem (several laboratories)
